The source of these data is PMC3985442 (The Journal of Organic Chemistry, 2014).

Where two headings read alike, the source gives them in different places.

Experiment [1] concerns the target T1, His-Ste14p (yeast Icmt) (Saccharomyces cerevisiae, UniProt P32584).
T1 sequence (P32584 1-239): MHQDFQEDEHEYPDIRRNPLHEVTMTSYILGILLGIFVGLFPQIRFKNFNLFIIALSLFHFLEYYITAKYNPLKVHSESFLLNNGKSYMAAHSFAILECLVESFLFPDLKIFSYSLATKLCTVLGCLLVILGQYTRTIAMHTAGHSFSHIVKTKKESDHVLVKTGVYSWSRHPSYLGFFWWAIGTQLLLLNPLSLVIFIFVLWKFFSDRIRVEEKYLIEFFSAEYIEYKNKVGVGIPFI
The conditions noted are these: cited from earlier work.

For experiment [2], the target named is T1, His-Ste14p (yeast Icmt). In kind it is biochemical. The following applies: pH 7.5, 30 °C; for Vmax: pmol of methyl groups transferred to substrate; for Vmax / Km: crude membrane preparations, 20 μM [14C]SAM, 100 mM Tris-HCl, 30 min, liquid scintillation counting; for Km: read-out: Km(app), apparent values (single SAM concentration, membrane suspension); for Vmax/Km: catalytic efficiency, from Vmax and apparent Km, crude membranes. The method, boiled down:
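Membranes from yeast strain CH2704 overexpressing His-Ste14p: 100 000g pellet resuspended in 10 mM Tris-HCl pH 7.5, stored at −80 °C. Reaction: membranes plus substrate, 20 μM [14C]SAM (50–60 mCi/mmol), 100 mM Tris-HCl pH 7.5, 30 °C for 30 min. Stopped with 1 M NaOH/1% SDS; base-labile [14C]methyl diffused onto filter over scintillant, rt for 2.5 h, then counted. Km apparent: single SAM level, peptide partitions into membranes.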

Experiment [3] deals with His-Ste14p (crude membranes). The format is binding, Saccharomyces cerevisiae. The conditions noted are these: 16 in competition with 17, 5 to 200 μM. The method, boiled down: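 Crude membranes (100 μg) from a Δste14 yeast strain overexpressing His-Ste14p, in 10 mM Tris-HCl pH 7.5, preincubated with increasing competitor peptide; diazirine photoprobe then added, 4 °C for 5 min. Irradiated at 365 nm, 30 min on ice. Solubilized in RIPA/10% SDS; neutravidin-agarose pulldown 2 h at 4 °C, three washes, eluted in SDS sample buffer at 65 °C for 30 min. 12% SDS-PAGE, α-Ste14p immunoblot (1:500).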

For `CC(=O)N[C@@H](CSC/C=C(\C)CC/C=C(\C)CCC=C(C)C)C(=O)O` [AFC, N-acetyl-S-farnesyl-L-cysteine], on His-Ste14p (yeast Icmt) [1] (catalytic efficiency, previously reported), the Vmax/Km was 54 pmol min^–1 mg^–1 μM^–1. The Vmax at His-Ste14p (yeast Icmt) [1] (pmol of methyl groups transferred to substrate, previously reported) is 870 ± 15 pmol min^–1 mg^–1. Moreover, the Km on His-Ste14p (yeast Icmt) [1] (read-out: Km(app), apparent values, previously reported) was 15.9 ± 0.9 µM.

On to “Biotin-Peg4-K(5-Fam)YIIKGVFWDPAC(C5-m-BP)-OH [compound 19]”, for which, on His-Ste14p (yeast Icmt) [2], the Vmax was 217 ± 3 pmol min^–1 mg^–1 and the Km is 27.8 ± 1 µM.

For the compound “Biotin-Peg4-K(5-Fam)YIIKGVFWDPAC(C10-Diazirine)-OH [compound 16]”, the “site of photolabeling, inferred from competition” value in experiment [3] is “labeling the substrate binding site of His-Ste14p”. On His-Ste14p (yeast Icmt) [2], the Vmax/Km came out at 143 pmol min^–1 mg^–1 μM^–1, the Vmax came out at 947 ± 4 pmol min^–1 mg^–1 and the Km was found to be 6.6 ± 0.2 µM. Moreover, the Vmax at His-Ste14p (yeast Icmt) [2] (listed as diazirine-containing peptide) is recorded as 947 pmol min^–1 mg^–1.

Consider “Biotin-Peg4-YIIKGVFWDPAC(Fr)-OH [compound 17]”, for which, at His-Ste14p (yeast Icmt) [2], the Vmax/Km came out at 157 pmol min^–1 mg^–1 μM^–1 and the Vmax came out at 1919 ± 30 pmol min^–1 mg^–1.

The Km is the concentration of substrate that gives half-maximal velocity.
